Our source for the IC50 and Activity values is ChEMBL document CHEMBL3124809, “Back pocket flexibility provides group II p21-activated kinase (PAK) selectivity for type I 1/2 kinase inhibitors” (J Med Chem, 2014).

Each structure is given as a SMILES string.

One assay has as its target T1, Ephrin type-B receptor 1 (Homo sapiens, UniProt P54762).
T1 sequence (P54762 whole entry): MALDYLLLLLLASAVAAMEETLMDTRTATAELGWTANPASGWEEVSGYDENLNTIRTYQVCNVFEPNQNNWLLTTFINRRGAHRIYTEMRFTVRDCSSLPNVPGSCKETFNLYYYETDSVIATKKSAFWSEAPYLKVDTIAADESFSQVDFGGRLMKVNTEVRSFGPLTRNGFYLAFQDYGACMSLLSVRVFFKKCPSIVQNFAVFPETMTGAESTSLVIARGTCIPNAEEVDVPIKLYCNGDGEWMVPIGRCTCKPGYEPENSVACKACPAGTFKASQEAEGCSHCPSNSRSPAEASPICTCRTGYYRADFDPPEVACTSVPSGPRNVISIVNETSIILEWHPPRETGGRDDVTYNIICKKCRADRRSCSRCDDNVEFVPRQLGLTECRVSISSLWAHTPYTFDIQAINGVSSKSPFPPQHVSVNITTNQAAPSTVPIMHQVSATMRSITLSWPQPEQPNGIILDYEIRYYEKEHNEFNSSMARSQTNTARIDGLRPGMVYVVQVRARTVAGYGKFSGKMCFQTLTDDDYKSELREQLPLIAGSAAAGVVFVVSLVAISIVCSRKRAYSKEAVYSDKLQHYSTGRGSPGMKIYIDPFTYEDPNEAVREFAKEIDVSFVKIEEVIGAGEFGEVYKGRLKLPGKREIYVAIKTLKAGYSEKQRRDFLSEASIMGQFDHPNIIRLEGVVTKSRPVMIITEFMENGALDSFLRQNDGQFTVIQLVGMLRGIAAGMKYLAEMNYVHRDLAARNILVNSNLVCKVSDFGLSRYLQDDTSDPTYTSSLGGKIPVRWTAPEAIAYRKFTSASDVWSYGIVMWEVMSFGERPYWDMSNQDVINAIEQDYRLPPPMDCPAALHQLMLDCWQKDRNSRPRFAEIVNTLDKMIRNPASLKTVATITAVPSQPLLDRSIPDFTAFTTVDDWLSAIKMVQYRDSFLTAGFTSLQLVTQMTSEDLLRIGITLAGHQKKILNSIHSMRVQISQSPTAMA
The experiment in a line: Inhibition of EphB1 (unknown origin).

A short description of assay [1]: Antiinvasive activity against human MCF10A cells harboring PIK3CA H1047R mutant assessed as reduction of wound density at 10 uM after 48 hrs by matrigel assay. Format: functional, MCF-10A. Also noted: scale not given: the % may be the effect or the level left.
The nature of assay [2]: Cytotoxicity against human MDA-MB-436 cells assessed as reduction in cell viability at 10 uM after 24 to 48 hrs by Celltiter-glo luminescence assay. Format: functional. The essentials: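 Cells sparsely plated in 96-well plates and allowed to adhere, then given DMSO or compound (0.1, 1, 10, 50 μM) for 24 and 48 h. Metabolically active cells quantified by CellTiter-Glo luminescence. MDA-MB-436 grown in DMEM/10% FBS; MCF10A PIK3CA (one endogenous H1047R allele) in DMEM/F12 with 5% horse serum, insulin, hydrocortisone.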

A word on the IC50: it is the midpoint of a concentration-inhibition curve. `COCCNc1nc2ccc(C#CC3(O)CCCCC3)cc2n1-c1ccnc(N)n1` displayed an IC50 against Ephrin type-B receptor 1 of more than 10 µM. Further, the Activity in assay [1] and in assay [2] was 50% each time.
